Calls of active or inactive are those of the source. No cut-off for these calls is given here.
What was measured:
[1] = molecular target: T1, Sortase A (Staphylococcus aureus) (UniProt Q9S446); experiment: Irreversible ligand binding to Staphylococcus aureus SrtA using (Abz-Leu-Pro-Glu-Thr-Gly-Lys(Dnp)-NH2 as substrate by competitive binding based 1D CPMG relaxation dispersion NMR analysis
T1 sequence (whole entry): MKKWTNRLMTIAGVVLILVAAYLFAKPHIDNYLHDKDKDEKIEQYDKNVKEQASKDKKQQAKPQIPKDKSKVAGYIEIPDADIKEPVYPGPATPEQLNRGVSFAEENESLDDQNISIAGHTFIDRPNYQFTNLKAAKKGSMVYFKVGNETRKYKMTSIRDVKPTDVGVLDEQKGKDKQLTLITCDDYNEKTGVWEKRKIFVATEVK
In short: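 Ligand-observed CPMG competition: the ligand–SrtA sample is challenged with a known binder for the same site. Signal recovery indicates displacement and reversible binding; no recovery indicates irreversible binding.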

Sortase A [2] = molecular target: T2, Sortase A (Staphylococcus aureus, UniProt Q9S446); experiment: Inhibition of recombinant Staphylococcus aureus wild type truncated C-terminal His6 tagged Srt A using Abz-Leu-Pro-Glu-Thr-Gly-Lys(Dnp)-NH2 as substrate preincubated for 15 mins followed by substrate addition measured after 60 mins by FRET assay
T2 sequence (Q9S446 whole entry): T1 sequence (whole entry)

[3] = molecular target: T1, Sortase A (Staphylococcus aureus); experiment: Inhibition of recombinant Staphylococcus aureus wild type truncated C-terminal His6 tagged Srt A at 200 uM using Abz-Leu-Pro-Glu-Thr-Gly-Lys(Dnp)-NH2 as substrate preincubated for 15 mins followed by substrate addition measured after 60 mins by FRET assay relative to control
In short: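 FRET read-out: cleavage of the internally quenched substrate relieves Dnp quenching of the Abz fluorophore, and the resulting fluorescence reports SrtA activity. Compound at 200 µM, 15 min preincubation with enzyme. Inhibition reported as mean ± SD, n = 3.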

[4] = molecular target: T1, Sortase A (Staphylococcus aureus); experiment: Binding affinity to Staphylococcus aureus SrtA by ligand based 1D CPMG relaxation dispersion NMR analysis
In short: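 Ligand-observed 1D NMR: spectrum of ligand alone, then ligand with SrtA, acquired after a delay acting as a T2 filter. Binding is scored as a drop in ligand signal intensity.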

Staphylococcus aureus [5] = experiment: Growth inhibition of Staphylococcus aureus CCUG 15915 measured after 18 to 24 hrs by broth microdilution assay; type: organism-based
Staphylococcus aureus [6] = experiment: Growth inhibition of Staphylococcus aureus CCUG 17621 measured after 18 to 24 hrs by broth microdilution assay; type: organism-based
Escherichia coli = experiment: Growth inhibition of Escherichia coli CCUG 17620 measured after 18 to 24 hrs by broth microdilution assay; type: organism-based; settings: in vitro
Sortase A [7] = molecular target: T2, Sortase A; experiment: (§1) Inhibition of recombinant Staphylococcus aureus wild type truncated C-terminal His6 tagged Srt A using Abz-Leu-Pro-Glu-Thr-Gly-Lys(Dnp)-NH2 as substrate preincubated for 30 mins followed by substrate addition measured after 60 mins by FRET assay in presence of 0.5 mM reducing agent, DTT
[8] = molecular target: T1, Sortase A (Staphylococcus aureus); experiment: Covalent ligand binding to recombinant Staphylococcus aureus wild type truncated C-terminal His6 tagged SrtA assessed as enzyme modifications by measuring aminothiadiazolyl-thio (+130.96119 Da, +C2HN3S2) and nitrobenzyl-thio (+167.00410, +C7H5NO2S) fragments at 200 uM by LCMS analysis
[9] = molecular target: T1, Sortase A (Staphylococcus aureus); experiment: as §1
[10] = molecular target: T1, Sortase A (Staphylococcus aureus); experiment: Inhibition of recombinant Staphylococcus aureus wild type truncated C-terminal His6 tagged Srt A at 167 uM using Abz-Leu-Pro-Glu-Thr-Gly-Lys(Dnp)-NH2 as substrate preincubated for 15 mins followed by substrate addition measured after 60 mins by FRET assay relative to control
In short: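 FRET activity assay with an internally quenched substrate. Cleavage by SrtA separates the Abz donor from the Dnp quencher, and the increase in fluorescence is read. Compound at 167 µM with 15 min incubation. Percent inhibition is given as mean ± SD, n = 2.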

[11] = molecular target: T1, Sortase A (Staphylococcus aureus); experiment: Binding affinity to Staphylococcus aureus 15N-labeled SrtA by protein based 2D SOFAST-HMQC NMR analysis
[12] = molecular target: T1, Sortase A (Staphylococcus aureus); experiment: Reversible ligand binding to Staphylococcus aureus SrtA using (Abz-Leu-Pro-Glu-Thr-Gly-Lys(Dnp)-NH2 as substrate by NMR competitive displacement analysis
In short: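 Ligand-observed CPMG NMR uses a delay acting as a T2 filter. Spectra are taken of the ligand alone, then after SrtA is added, then after a known binder is added to compete for the site. Recovery of the ligand signal marks reversible, competitive binding.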

Sortase A [13] = molecular target: T2, Sortase A; experiment: Inhibition of recombinant Staphylococcus aureus wild type truncated C-terminal His6 tagged Srt A using Abz-Leu-Pro-Glu-Thr-Gly-Lys(Dnp)-NH2 as substrate preincubated for 30 mins followed by substrate addition measured after 60 mins by FRET assay
[14] = molecular target: T1, Sortase A (Staphylococcus aureus); experiment: Inhibition of recombinant Staphylococcus aureus wild type truncated C-terminal His6 tagged Srt A at 200 uM using Abz-Leu-Pro-Glu-Thr-Gly-Lys(Dnp)-NH2 as substrate preincubated for 6.3 hrs followed by substrate addition measured after 60 mins by FRET assay relative to control
[15] = molecular target: T1, Sortase A (Staphylococcus aureus); experiment: Covalent ligand binding to recombinant Staphylococcus aureus wild type truncated C-terminal His6 tagged SrtA assessed as enzyme modifications by measuring nicotinamido-thiadiazolyl thio (+235.98265 Da, +C8H4N4OS2) and nitrobenzyl-thio (+167.00410, +C7H5NO2S) fragments at 200 uM by LCMS analysis

| Compound | IC50 (Sortase A [2]) [µM] | inhibition [3] [%] | Activity [4] | also measured |
| --- | --- | --- | --- | --- |
| CC(C)n1c(S)nc2c1c(=O)n(C)c(=O)n2C | 50 |  |  | Activity [1]: Active |
| Nc1nnc(SCCc2cccc([N+](=O)[O-])c2)s1 |  | 13 | inactive |  |
| O=[N+]([O-])c1cccc(CSc2nnc(N3CCOCC3)s2)c1 |  | 29 | Active | MIC (Staphylococcus aureus [5]): > 256 µg/mL; MIC (Staphylococcus aureus [6]): > 256 µg/mL; MIC (Escherichia coli): > 256 µg/mL |
| CC(=O)Nc1nnc(SCc2cccc([N+](=O)[O-])c2)s1 |  | 18 |  | MIC (Staphylococcus aureus [5]): > 256 µg/mL; MIC (Staphylococcus aureus [6]): > 256 µg/mL; MIC (Escherichia coli): > 256 µg/mL |
| CCSc1c(S)cnn(-c2ccccc2)c1=O | 3 |  |  |  |
| CC(=O)Nc1nnc(SCc2ccc([N+](=O)[O-])cc2)s1 | 127 | 94 | Active |  |
| Nc1nnc(SCc2ccc3ccccc3c2)s1 |  | 13 |  |  |
| O=c1c(O)c(-c2ccc(O)cc2O)oc2cc(O)cc(O)c12 [MORIN] |  |  |  | IC50 (Sortase A [7]): 19 µM |
| O=[N+]([O-])c1cccc(CSc2nnc(Br)s2)c1 |  | 19 |  |  |
| Nc1nnc(SCc2ccccc2)s1 |  | 0 | inactive |  |
| O=C(Nc1nnc(SCc2ccc([N+](=O)[O-])cc2)s1)c1ccncc1 | 42 | 99 | inactive |  |
| O=[N+]([O-])c1ccc(CSc2nnc(N3CCNCC3)s2)cc1 | 71 | 80 | Active |  |
| O=[N+]([O-])c1cccc(CSc2nnc(Nc3cccnc3)s2)c1 |  | 37 |  |  |
| N#Cc1ccc(CSc2nnc(N)s2)cc1 |  | 2 | inactive |  |
| O=C(Nc1nnc(SCc2cccc([N+](=O)[O-])c2)s1)c1ccncc1 |  | 8 | Active | MIC (Staphylococcus aureus [5]): > 256 µg/mL; MIC (Staphylococcus aureus [6]): > 256 µg/mL; MIC (Escherichia coli): > 256 µg/mL |
| N#Cc1ccccc1CSc1nnc(N)s1 | 1740 | 1 | Active | MIC (Staphylococcus aureus [5]): > 256 µg/mL; MIC (Staphylococcus aureus [6]): > 256 µg/mL; MIC (Escherichia coli): > 256 µg/mL |
| Nc1nnc(Sc2ccccc2)s1 |  | 25 | inactive |  |
| O=C(Nc1nnc(SCc2cccc([N+](=O)[O-])c2)s1)c1cccnc1 |  | 13 |  |  |
| Nc1nnc(SCc2cccc([N+](=O)[O-])c2)s1 | 521 | 11 | Active | MIC (Staphylococcus aureus [5]): > 256 µg/mL; MIC (Staphylococcus aureus [6]): > 256 µg/mL; MIC (Escherichia coli): > 256 µg/mL |
| O=[N+]([O-])c1ccc(CSc2nnc(N3CCOCC3)s2)cc1 | 9 | 104 | Active |  |
| Nc1nnc(SCc2ccc([N+](=O)[O-])cc2)s1 | 26 | 101 | Active | MIC (Staphylococcus aureus [5]): > 256 µg/mL; MIC (Staphylococcus aureus [6]): > 256 µg/mL; MIC (Escherichia coli): > 256 µg/mL; Activity [8]: Active; inhibition [9]: inactive |
| Nc1nnc(SCc2ccc(F)cc2)s1 |  | 5 | inactive |  |
| O=C(Nc1nnc(SCc2cccc([N+](=O)[O-])c2)s1)c1ccco1 |  | 6 |  |  |
| FC(F)(F)c1ccnc(Sc2nc[nH]n2)n1 | 19 |  |  |  |
| Nc1nnc(Sc2ccc([N+](=O)[O-])c3nonc23)s1 | 6 to 6.2 |  | Active | inhibition [10]: 101%; inhibition [9]: inactive; Activity [11]: Active; Activity [12]: Active |
| Nc1nnc(Sc2ccc([N+](=O)[O-])cc2)s1 |  | 35 | inactive | IC50 (Sortase A [13]): Not Active |
| O=[N+]([O-])c1cccc(CSc2nnc(N3CCNCC3)s2)c1 |  | 27 | inactive | MIC (Staphylococcus aureus [5]): > 256 µg/mL; MIC (Staphylococcus aureus [6]): > 256 µg/mL; MIC (Escherichia coli): > 256 µg/mL; inhibition [14]: 38% |
| O=C(Nc1nnc(SCc2ccc([N+](=O)[O-])cc2)s1)c1cccnc1 | 3.8 | 100 | inactive | Activity [15]: Active; inhibition [9]: inactive |
